# HDAC3 inh = human HDAC3 inhibition; inhibition, % at 8.3 µM; recombinant HDAC3, fluorogenic peptide/trypsin coupled, fluorescence; AID 2718; O15379; hit rate 0.15% among 320,000; in the data active = inhibition above about 26%, passing the limit was not always enough; inconclusive = no clear call, values can overlap the other calls
# Target sequence (O15379 whole entry, looked up): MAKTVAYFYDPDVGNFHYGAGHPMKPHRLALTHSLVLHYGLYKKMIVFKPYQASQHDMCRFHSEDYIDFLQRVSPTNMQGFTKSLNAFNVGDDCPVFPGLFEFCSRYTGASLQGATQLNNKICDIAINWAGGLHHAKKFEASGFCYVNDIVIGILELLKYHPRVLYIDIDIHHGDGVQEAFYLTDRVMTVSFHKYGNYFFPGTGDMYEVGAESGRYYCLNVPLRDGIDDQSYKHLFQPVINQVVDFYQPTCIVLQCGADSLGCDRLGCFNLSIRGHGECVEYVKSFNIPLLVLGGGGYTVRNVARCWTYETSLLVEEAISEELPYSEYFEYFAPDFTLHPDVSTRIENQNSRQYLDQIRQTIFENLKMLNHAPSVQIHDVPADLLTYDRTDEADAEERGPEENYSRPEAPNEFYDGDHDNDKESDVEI
# IDE cell activ = IDE (human) activation, cell-based. P14735. HEK cells, FAbeta-B cleavage, fluorescence polarization; 0% vehicle, 100% cell-free pure enzyme wells. activation, % at 5.96 µM. hit rate 0.073% among 340,000;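 active = activation above the mean of all tested compounds plus 3 SD, set per screening campaign, cut at about 17% in these data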
# IDE cell inh = cellular human IDE inhibition; P14735; HEK cells, FAbetaB cleavage, fluorescence polarization; inhibition, % at 5.59 µM; hit rate 0.41% among 320,000;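 active = percent inhibition above the average of all tested compounds plus 3 SD, set per screening campaign, cut at about 16% in these data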;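 note: IDE supplied by intact live HEK cells; FP after avidin binding of uncleaved biotin substrate so inhibition keeps polarization high; 0% = DMSO wells and 100% = 60 µM reference IDE inhibitor Ii1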
# Yeast superoxide = yeast age-related superoxide inhibition as caloric restriction mimetic. hit rate 0.18% among 330,000. S. cerevisiae aged cells, superoxide DHE fluorescence; stronger effect = lower value. AID 2690. superoxide response (% of plate mean), % at 10 µM;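 active = superoxide response under a set limit, about three screen SD below normal, cut at about 65% in these data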;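 note: yeast aged for seven days with compound at 30 °C before DHE staining; 100% = average MFI of all compound-treated wells on the plate with controls excluded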
# TbMetRS inhib = Trypanosoma brucei MetRS inhibition | inhibition, % at 11.9 µM | purified T. brucei MetRS, ATP depletion, Kinase-Glo luminescence | hit rate 0.4% among 360,000;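 active = inhibition above a per-plate cutoff of the control wells' mean inhibition plus 3 SD, cut at about 5.5% in these data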;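 note: 0% = DMSO wells median and 100% = median of wells with control inhibitor compound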
#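 Material: parasite MetRS enzyme / Replication: singlicate, one well per compound / Signal: luminescence of leftover ATP / Schedule: 2 h aminoacylation at 25 °C after 15 min preincubation / Medium: HEPES-MgCl2-KCl buffer plus DTT, spermine, BSA, pyrophosphatase / Doses: 11.9 µM single point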
# Efflux pump inh = antifungal efflux pump inhibition, Nile Red retention; S. cerevisiae Candida pump triplex; inhibition, % at 10 µM; hit rate 0.44% among 330,000; AID 485275;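 active = plate passing quality check with inhibition over a set limit, or well fluorescence over plate mean plus 4 SD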;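 note: Nile Red retained in pooled yeast measured as flow cytometry median fluorescence; 0% = buffer negative control and 100% = Enniatin B positive control; higher means more Nile Red kept so more efflux inhibition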
# Numbers without * were called inactive; ? = inconclusive; . = not tested or not shown. Sampled rows, rich in hits. Any-hit rate of the full collection: about 1.4%.
SMILES,HDAC3 inh,IDE cell activ,IDE cell inh,Yeast superoxide,TbMetRS inhib,Efflux pump inh
O=C(c1ccc(-c2cccc(C(F)(F)F)c2)o1)N1CCCC(C(F)(F)F)C1 (stereo unspecified),30*,0,0,100,0,0
S=C1NCCOCCOCCOCCOCCNC(=S)NCCOCCOCCOCCOCCN1,-7,0,4,87,-1,0
COc1ccccc1CNC(=O)c1cc(C)nn1-c1ccccc1,2,1,3,44*,0,0
O=C(N1CCCC1)N1CCN(S(=O)(=O)c2ccccc2)CC1,-11,-3,-5,97,-1,0
O=C1c2cccc3c(O)ccc(c23)C(=O)N1Cc1ccccc1,9,59*,-16,76,-1,0
CNC(=O)C1CC(=O)N(c2ccc(OCC(=O)NCc3ccccc3)cc2)C1 (stereo unspecified),2,0,1,99,0,0
CCOC(=O)COn1c(=O)c(-c2cccs2)[n+]([O-])c2ccccc21,53*,2,-3,95,1,0
COc1ccc(/C=N/NC(=O)c2ccccc2O)cc1Cn1cc([N+](=O)[O-])cn1,12,8,-3,95,0,0
CN(Cc1ccc(Cl)cc1)C(C(=O)NC1CCCCC1)c1ccnc2ccccc12 (stereo unspecified),.,.,.,.,-1,.
C#CCOCCOCCOCCNc1nc(N2CCN(C(=O)CCCCCCCCCCNC(=O)Cn3cc(CCCCCN)nn3)CC2)nc(N2CCN(C(=O)CCCCCCCCCCNC(=O)[C@@H](CCSC)n3cc(CCO)nn3)CC2)n1,17,31*,4,97,0,0
COc1ccc(/C=C2\SC(=S)N(CC3CCCO3)C2=O)cc1 (stereo unspecified),-7,2,-2,100,-1,0
O=C(Cc1ccc(-n2c(=O)[nH]c3ccsc3c2=O)cc1)N1CCN(c2ccc(Cl)cc2)CC1,1,-15,21*,69,0,0
Brc1ccc(CNCCCSc2ncccn2)cc1,35*,0,-5,104,0,0
COc1ccc(C(=O)CN(Cc2ccccc2)C2=NCCS2)cc1,-3,0,6,110,3,0
Cc1ccc(C2c3c(C)nn(-c4ccc([N+](=O)[O-])cc4)c3N=C3C(=O)Nc4ccccc4N32)cc1 (stereo unspecified),7,.,5,100,.,0.5*
CCCCNc1ccc2c3c(cccc13)C(=O)N(CCCC)C2=O,.,45*,.,.,0,.
O=C(CSc1cccc[n+]1[O-])Nc1ccccc1C(F)(F)F,-5,7,3,102,0,0
CC(C)Oc1ccc(/C=C/C(=O)NCC2COc3ccccc3O2)cc1 (stereo unspecified),8,-6,2,102,-1,0
O=C(Nc1ncccc1O)c1ccc2c(c1)OCO2,86*,2,2,113,0,0
O=C(NCc1cccnc1)c1ccc2sc([C@@H]3O[C@H](CO)[C@H](O)[C@H](O)[C@H]3O)nc2c1,.,.,.,.,0,.
Cc1ccc(NCc2nnc(SCC(=O)c3ccc4c(c3)OCCO4)o2)c(C)c1,85*,-2,3,92,0,0
O=C(Nc1ccc(-c2nc3ccccc3o2)cc1)c1ccc2c(c1)OCO2,-1,18*,-4,109,-1,0
Nc1ccc2nc(CCCCCCc3nc4ccc(N)cc4[nH]3)[nH]c2c1,3,4,-2,108,0,0
CC(=O)NC1=NC(=O)/C(=C/c2cn(C(C)=O)nc2-c2ccccc2)S1,17,-4,20*,92,0,0
CC(=O)n1nc(-c2ccccc2)nc1NCc1ccc(F)cc1,32*,3,3,93,0,0
SMILES,HDAC3 inh,IDE cell activ,IDE cell inh,Yeast superoxide,TbMetRS inhib,Efflux pump inh
N#Cc1ccccc1S(=O)(=O)NC(=O)[C@H]1O[C@@H](n2cnc3c(N)ncnc32)[C@H](O)[C@@H]1O,.,.,.,.,1,.
CCc1nnc(NC(=O)CSc2ccc(-c3nc4ccccc4[nH]3)cn2)s1,.,2,-2,111,9.9*,0
C[C@@]12C(=O)N(c3ccc(C(F)(F)F)cc3)C(=O)N1[C@@H]1c3ccccc3OC[C@@H]1[C@H]2c1ccccc1,-4,2,-2,90,0,0
Cc1ccc(NS(=O)(=O)c2ccc(C(=O)NCCCN3CCCC3=O)cc2)cc1,1,3,-5,113,0,0
COc1cccc2sc(Nc3nnc(-c4ccc(F)cc4)o3)nc12,-50,-8,7,93,-1,0
C#CCOCCOCCOCCNc1nc(N2CCN(C(=O)CCCCCCCCCCNC(=O)[C@H](CO)n3cc(CCCSC)nn3)CC2)nc(N2CCN(C(=O)CCCCCCCCCCNC(=O)[C@H](CCCN=C(N)N)n3cc(C[C@@H](C)CC)nn3)CC2)n1,?,55*,-2,95,0,0
